Measured values gathered from unrelated publications.
Each line is one published result; the experiments were not run side by side.
Target: Delta-type opioid receptor (OPRD1, Homo sapiens, UniProt P41143)

CCCCC/C=C\C/C=C\C/C=C\C/C=C\CCCC(=O)O — Ki (ligand displacement, radioligand; cell membranes): 4800 nM
Cc1cc(O)cc(C)c1C[C@H](N)C(=O)N1Cc2ccccc2C[C@H]1C(=O)NCC(=O)NCc1ccc([N+](=O)[O-])cc1 — Ki (ligand displacement, radioligand; cell membranes): 0.39 nM
Cc1cc(/N=N/C(=O)NCC2(N(C)C)CCCCC2)ccc1F — Ki (cell-free assay): 30000 nM
C[N+]1(C)CCC(=C(c2ccccc2)c2ccccc2)CC1 — Ki (cell-free assay): 14000 nM
C[C@@H](NC(=O)C[C@@H](N)Cc1ccc(O)cc1)C(=O)NCC(=O)N[C@@H](Cc1ccccc1)C(=O)NNC(=O)[C@H](Cc1ccccc1)NC(=O)CNC(=O)[C@@H](C)NC(=O)C[C@@H](N)Cc1ccc(O)cc1 — Ki (ligand displacement, radioligand): 480 nM
C[C@@H](NC(=O)[C@@H](N)Cc1ccc(O)cc1)C(=O)NCC(=O)N[C@@H](Cc1ccc(Cl)cc1)C(=O)N(C)CCC[C@@]1(c2ccc(F)cc2)OCc2cc(C#N)ccc21 — Ki (cell-free assay): 1.6 nM
CCCCCCCCC[C@@H]1CC(=O)NCC(=O)N[C@H](Cc2ccc(O)cc2)C(=O)NCC(=O)N[C@@H](Cc2ccccc2)C(=O)O1 — Ki (ligand displacement, radioligand): 21000 nM
C[C@@H](NC(=O)[C@@H](N)Cc1ccc(O)cc1)C(=O)NCC(=O)N[C@@H](Cc1ccccc1)C(=O)N(C)CCC[C@@]1(c2ccc(F)cc2)OCc2cc(C#N)ccc21 — Ki (cell-free assay): 57 nM
Cc1cc(O)cc(C)c1C[C@H](N)C(=O)N1Cc2ccccc2C[C@H]1C(=O)NCC(=O)NC(c1ccccc1)c1ccccc1 — Ki (ligand displacement, radioligand; cell membranes): 0.94 nM
Cc1cc(O)cc(C)c1C[C@H](N)C(=O)N1Cc2ccccc2CC1C(=O)NCC(=O)NC(Cc1ccc(Cl)cc1)C(=O)N(C)CCC[C@@]1(c2ccc(F)cc2)OCc2cc(C#N)ccc21 (stereo in doubt) — Ki (cell-free assay): 20 nM
Cc1cc(O)cc(C)c1C[C@H](N)C(=O)N1Cc2ccccc2C[C@@H]1C(=O)NCC(=O)NCc1ccccc1 — Ki (ligand displacement, radioligand; cell membranes): 3.2 nM
CCCO[C@@]12Cc3cc(-c4ccccc4)cnc3[C@@H]3Oc4c(O)ccc5c4[C@@]31CCN(CC1CC1)[C@@H]2C5 — Ki (ligand displacement, radioligand; cell membranes): 7.48 nM
Cc1cc(F)ccc1/N=N/C(=O)NCC1(N(C)C)CCCCC1 — Ki (cell-free assay): 12000 nM
